Results on 26 compounds are retold here after ChEMBL document CHEMBL1148769, “3,17-disubstituted 2-alkylestra-1,3,5(10)-trien-3-ol derivatives: synthesis, in vitro and in vivo anticancer activity” (J Med Chem, 2007).

In assay [1] the test system is DU-145. The assay is described as follows: Antiproliferative activity against human DU145 cells after 96 hrs by WST1 assay. In kind it is functional. The following applies: DU-145, 96 h. The gist of the method: (§1)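 Cells kept in RPMI-1640 with 10% FBS, penicillin and streptomycin at 37 °C in 5% CO2. Seeded at 5000 cells/well, exposed to 10^-9-10^-4 M compound or vehicle for 96 h. Live cells counted by WST-1 and viability expressed as % of mean control, from which GI50 was calculated. Triplicate experiments.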

For assay [2], the system named is MDA-MB-231. The assay is described as follows: Antiproliferative activity against human MDA-MB-231 cells after 96 hrs by WST1 assay. Type of assay: functional. Conditions: MDA-MB-231, 96 h. The gist of the method:
as §1

The next assay has as its system MCF7. The assay is described as follows: Antiproliferative activity against human MCF7 cells by WST1 assay. In kind it is functional.
Assay [3] has as its system MDA-MB-231. Kind of assay: Antitumor activity against human MDA-MB-231 cells xenografted athymic mouse at 60 mg/kg/day, po after 28 days. In kind it is functional, organism-based. The gist of the method: (§2)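 Female NCr-nude mice, 6-8 weeks old, bearing MDA-MB-231 xenografts, dosed orally in THF/PG vehicle from day 10. Schedules: 60 mg/kg daily for 28 d (to day 38), 90 mg/kg Mon/Wed/Fri × 4 (to day 36), or 200 mg/kg weekly × 4 (to day 32). Tumor volume was (w² × l)/2; one-way ANOVA against control.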

Assay [4] deals with MDA-MB-231. Kind of assay: Antitumor activity against human MDA-MB-231 cells xenografted athymic mouse at 90 mg/kg, po thrice a week for 4 weeks. Type of assay: functional, organism-based. On the set-up: dose 90 mg/kg. The method in brief:
as §2

The subject of assay [5] is MDA-MB-231. The assay is described as follows: Antitumor activity against human MDA-MB-231 cells xenografted athymic mouse at 200 mg/kg, po, once a week for 4 weeks. Type of assay: functional, organism-based. The arrangement: dose 200 mg/kg. The gist of the method:
as §2

Assay [6] deals with DU-145. Kind of assay: Antitumor activity against human DU145 cells xenografted athymic mouse at 10 mg/kg/day, po after 25 days. In kind it is functional. The gist of the method:
(§3)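 Male NCr-nude mice, 6-8 weeks old, implanted s.c. in the flank with 5 × 10⁶ DU145 cells; treatment began once tumors reached about 50-100 mm³. Dosed orally at 10, 20 or 40 mg/kg once daily for 28 d. Tumor volume was (w² × l)/2 and inhibition read after 25 days of treatment (day 35).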

Assay [7] relates to DU-145. The assay is described as follows: Antitumor activity against human DU145 cells xenografted athymic mouse at 20 mg/kg/day, po after 25 days. In kind it is functional. The method in brief:
as §3

In assay [8] the test system is DU-145. The assay is described as follows: Antitumor activity against human DU145 cells xenografted athymic mouse at 40 mg/kg/day, po after 25 days. In kind it is functional. The method in brief:
as §3

Another assay deals with T1, Steryl-sulfatase (Homo sapiens, UniProt P08842).
T1 sequence (P08842 whole entry): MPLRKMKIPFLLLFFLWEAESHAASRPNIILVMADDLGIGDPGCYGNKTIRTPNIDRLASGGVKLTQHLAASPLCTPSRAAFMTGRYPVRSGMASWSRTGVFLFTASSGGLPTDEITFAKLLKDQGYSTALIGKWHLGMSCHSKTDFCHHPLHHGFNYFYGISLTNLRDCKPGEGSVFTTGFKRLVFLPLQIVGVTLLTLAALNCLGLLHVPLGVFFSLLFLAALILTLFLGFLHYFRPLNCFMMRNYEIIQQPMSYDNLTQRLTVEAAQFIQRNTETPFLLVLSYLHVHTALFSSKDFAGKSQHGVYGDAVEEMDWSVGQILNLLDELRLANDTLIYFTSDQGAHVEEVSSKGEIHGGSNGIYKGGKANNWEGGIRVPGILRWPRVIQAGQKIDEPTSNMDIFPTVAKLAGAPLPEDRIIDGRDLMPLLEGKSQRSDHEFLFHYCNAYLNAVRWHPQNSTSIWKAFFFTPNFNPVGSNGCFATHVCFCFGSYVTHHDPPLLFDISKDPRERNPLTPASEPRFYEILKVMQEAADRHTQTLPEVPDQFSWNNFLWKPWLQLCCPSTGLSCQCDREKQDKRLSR
Kind of assay: Inhibition of steroid sulfatase in placental microsomes. On the set-up: species or system Placenta. The gist of the method: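 Radiometric assay of STS activity in placental microsomes: conversion of tritiated estradiol-3-sulfate to estradiol is measured.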

Structures are written as SMILES. Active and inactive are the calls of the source. The calls are words filed in the database; no cut-off is given here. A value given as a limit tells only on which side of the number the result lay.

Consider `CCc1cc2c(cc1O)CC[C@@H]1[C@@H]2CC[C@]2(C)[C@@H](O)CC[C@@H]12`, for which the GI50 in the assay with DU-145 [1] is 10.3 µM; with MDA-MB-231 [2] it was 8 µM.
As to `Cc1cc2c(cc1OS(N)(=O)=O)CC[C@@H]1[C@@H]2CC[C@]2(C)[C@@H](OC(N)=O)CC[C@@H]12`, the GI50 in the assay on DU-145 [1] was found to be 1.9 µM; with MDA-MB-231 [2], 4.7 µM.
As for `CCCCc1cc2c(cc1OS(N)(=O)=O)CC[C@@H]1[C@@H]2CC[C@]2(C)[C@@H](OC(N)=O)CC[C@@H]12`, the 50% growth inhibitory concentration (GI50) in the assay with DU-145 [1] was 15 µM; in the assay on MDA-MB-231 [2], more than 100 µM.
The compound `Cc1cc2c(cc1O)CC[C@@H]1[C@@H]2CC[C@]2(C)[C@@H](O)CC[C@@H]12` came in with a GI50 with DU-145 [1] of 51 µM.
For the compound `CC(C)(C)c1cc2c(cc1OS(N)(=O)=O)CC[C@@H]1[C@@H]2CC[C@]2(C)[C@@H](OC(N)=O)CC[C@@H]12`, the figures for the GI50 in the assay on DU-145 [1] and in the assay with MDA-MB-231 [2] were 13 µM and 17 µM, respectively.
On the same counts, the results for `CCCCc1cc2c(cc1OS(N)(=O)=O)CC[C@@H]1[C@@H]2CC[C@]2(C)[C@@H](OC(C)=O)CC[C@@H]12` are 18.4 µM and 21.6 µM.
In turn, `CC(C)c1cc2c(cc1O)CC[C@@H]1[C@@H]2CC[C@]2(C)[C@@H](O)CC[C@@H]12` registered a GI50 in the assay on DU-145 [1] of 23 µM.
As for `CCCc1cc2c(cc1OS(N)(=O)=O)CC[C@@H]1[C@@H]2CC[C@]2(C)[C@@H](OC(N)=O)CC[C@@H]12`, the GI50 in the assay with DU-145 [1] is 21 µM; with MDA-MB-231 [2] it was 14.5 µM.
`CC(C)(C)c1cc2c(cc1O)CC[C@@H]1[C@@H]2CC[C@]2(C)[C@@H](O)CC[C@@H]12` showed a GI50 with DU-145 [1] of 24 µM.
In the case of `COc1cc2c(cc1O)CC[C@@H]1[C@@H]2CC[C@]2(C)[C@@H](O)CC[C@@H]12` [2-METHOXYESTRADIOL], in the assay on MDA-MB-231 [2], the 50% growth inhibitory concentration (GI50) came to 0.94 µM.
In the case of `CCCc1cc2c(cc1O)CC[C@@H]1[C@@H]2CC[C@]2(C)[C@@H](O)CC[C@@H]12`, the concentration for 50% growth inhibition (GI50) in the assay on DU-145 [1] was found to be 15 µM; with MDA-MB-231 [2] it was 16.6 µM.
For `CC(C)c1cc2c(cc1OS(N)(=O)=O)CC[C@@H]1[C@@H]2CC[C@]2(C)[C@@H](OS(N)(=O)=O)CC[C@@H]12`, the GI50 in the assay on DU-145 [1] came to 1.8 µM.
Take `CCc1cc2c(cc1OS(N)(=O)=O)CC[C@@H]1[C@@H]2CC[C@]2(C)[C@@H](OC(C)=O)CC[C@@H]12`: halving of growth in the assay with DU-145 [1] (GI50) required 1.6 µM.
For the compound `CCCCc1cc2c(cc1O)CC[C@@H]1[C@@H]2CC[C@]2(C)[C@@H](O)CC[C@@H]12`, the concentration for 50% growth inhibition (GI50) with DU-145 [1] and with MDA-MB-231 [2] was more than 100 µM in each case.
Turning to `C[C@]12CC[C@@H]3c4ccc(OS(N)(=O)=O)cc4CC[C@H]3[C@@H]1CC[C@@H]2OS(N)(=O)=O`, the GI50 in the assay with DU-145 [1] came to 11.5 µM; with MDA-MB-231 [2] it was 18.3 µM.
With `CCCCc1cc2c(cc1OS(N)(=O)=O)CC[C@@H]1[C@@H]2CC[C@]2(C)[C@@H](OS(N)(=O)=O)CC[C@@H]12`, the results for the 50% growth inhibitory concentration (GI50) with DU-145 [1] and in the assay on MDA-MB-231 [2] were 9 µM and 10.7 µM, respectively.
With `CCc1cc2c(cc1OS(N)(=O)=O)CC[C@@H]1[C@@H]2CC[C@]2(C)[C@@H](OC(N)=O)CC[C@@H]12`, the 50% growth inhibitory concentration (GI50) in the assay on DU-145 [1] was determined as 0.22 µM; with MDA-MB-231 [2] it was 0.39 µM; with MCF7 it was 0.64 µM.
`CC(C)(C)c1cc2c(cc1OS(N)(=O)=O)CC[C@@H]1[C@@H]2CC[C@]2(C)[C@@H](OS(N)(=O)=O)CC[C@@H]12` gave a concentration for 50% growth inhibition (GI50) in the assay on DU-145 [1] of more than 10 µM.
Turning to `COc1cc2c(cc1OS(N)(=O)=O)CC[C@@H]1[C@@H]2CC[C@]2(C)[C@@H](OS(N)(=O)=O)CC[C@@H]12`, the GI50 came to 0.34 µM with DU-145 [1] and 0.28 µM with MDA-MB-231 [2].
In the case of `CCc1cc2c(cc1OS(N)(=O)=O)CC[C@@H]1[C@@H]2CC[C@]2(C)[C@@H](OS(N)(=O)=O)CC[C@@H]12`, the GI50 in the assay on DU-145 [1] and with MDA-MB-231 [2] was 0.21 µM in each case. Also, the result with MDA-MB-231 [3], in the assay on MDA-MB-231 [4] and in the assay on MDA-MB-231 [5] was Active. For the same compound, the Activity with DU-145 [6] came out at 24%; with DU-145 [7], 27%; with DU-145 [8], 65%.
`Cc1cc2c(cc1OS(N)(=O)=O)CC[C@@H]1[C@@H]2CC[C@]2(C)[C@@H](OS(N)(=O)=O)CC[C@@H]12`: the 50% growth inhibitory concentration (GI50) in the assay with DU-145 [1] worked out at 0.38 µM; in the assay with MDA-MB-231 [2], 0.25 µM.
With `COc1cc2c(cc1OS(N)(=O)=O)CC[C@@H]1[C@@H]2CC[C@]2(C)[C@@H](OC(N)=O)CC[C@@H]12`, the GI50 amounted to 1.34 µM in the assay on DU-145 [1], 1.15 µM with MDA-MB-231 [2] and 3.5 µM in the assay with MCF7. Besides, the midpoint of inhibition on Steryl-sulfatase, the IC50, lay at 0.52 µM.
As for `C[C@]12CC[C@@H]3c4ccc(OS(N)(=O)=O)cc4CC[C@H]3[C@@H]1CC[C@@H]2OC(N)=O`, the GI50 in the assay on DU-145 [1] is more than 100 µM; in the assay on MDA-MB-231 [2] it was more than 100 µM; in the assay on MCF7 it was 45 µM. The compound also gave an IC50 on Steryl-sulfatase of 0.04 µM.
Turning to `CCCc1cc2c(cc1OS(N)(=O)=O)CC[C@@H]1[C@@H]2CC[C@]2(C)[C@@H](OC(C)=O)CC[C@@H]12`, the GI50 with DU-145 [1] is 61.3 µM; with MDA-MB-231 [2], 20.4 µM.
Turning to `CCCc1cc2c(cc1OS(N)(=O)=O)CC[C@@H]1[C@@H]2CC[C@]2(C)[C@@H](OS(N)(=O)=O)CC[C@@H]12`, the figures for the GI50 in the assay with DU-145 [1] and with MDA-MB-231 [2] were 3.4 µM and 6.4 µM, respectively.
Regarding `CC(C)c1cc2c(cc1OS(N)(=O)=O)CC[C@@H]1[C@@H]2CC[C@]2(C)[C@@H](OC(N)=O)CC[C@@H]12`, the GI50 came out at 2.4 µM in the assay with DU-145 [1] and 3.4 µM with MDA-MB-231 [2].
